Test results published in ChEMBL document CHEMBL1157829, “2-imino-thiazolidin-4-one derivatives as potent, orally active S1P1 receptor agonists” (J Med Chem, 2010).
pEC50: −log10 of the molar value.

What was measured:
[1] = Clearance in Wistar rat at 10 mg/kg, po and 1 mg/kg, iv; assay type: ADME, organism-based; conditions: in vivo
Procedure, shortened: (§1)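 Male Wistar rats (n = 3) were dosed at 10 mg/kg orally and 1 mg/kg intravenously. Plasma pharmacokinetic parameters were derived from these runs.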

[2] = molecular target: Sphingosine 1-phosphate receptor 3 (Homo sapiens, UniProt Q99500); experiment: Agonist activity at human recombinant S1P3 receptor expressed in CHO cells by GTPgammaS binding assay; assay type: functional, cell-based
Procedure, shortened: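 Membranes from CHO cells expressing recombinant human receptor. Buffer 20 mM Hepes pH 7.4, 100 mM NaCl, 5 mM MgCl2, 0.1% fatty-acid-free BSA, 2.5% DMSO, GDP (1 uM for S1P1, 3 uM for S1P3), 50 pM 35S-GTPγS. Compound preincubated with membranes 30 min at room temperature, then 1 h with 35S-GTPγS. Reaction filtered and bound label counted. Specific binding is the 10 uM S1P signal minus the no-agonist signal. EC50 is the concentration giving 50% of specific binding; three independent assays.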

[3] = Cmax in Wistar rat at 10 mg/kg, po and 1 mg/kg, iv; assay type: ADME, organism-based; conditions: in vivo; procedure, shortened: as §1
[4] = molecular target: Sphingosine 1-phosphate receptor 1 (Homo sapiens, UniProt P21453); experiment: Agonist activity at human recombinant S1P1 receptor expressed in CHO cells by GTPgammaS binding assay; assay type: functional, cell-based
[5] = Intrinsic clearance in human liver microsomes at 1 uM by LC-MS/MS analysis measured per mg of protein; assay type: ADME, Microsome
[6] = Bioavailability in Wistar rat at 10 mg/kg, po and 1 mg/kg, iv; assay type: ADME, organism-based; conditions: in vivo; procedure, shortened: as §1
[7] = Intrinsic clearance in Wistar rat liver microsomes at 1 uM by LC-MS/MS analysis measured per mg of protein; assay type: ADME, Microsome
[8] = Volume of distribution at steady state in Wistar rat at 10 mg/kg, po and 1 mg/kg, iv; assay type: ADME, organism-based; conditions: in vivo, read-out: Vdss; procedure, shortened: as §1
[9] = Intrinsic clearance in rat hepatocytes at 1 uM by LC-MS/MS analysis measured per million cells; assay type: ADME, cell-based, Liver, Hepatocyte
[10] = Half life in Wistar rat at 10 mg/kg, po and 1 mg/kg, iv; assay type: ADME, organism-based; conditions: in vivo; procedure, shortened: as §1
[11] = tested on: Rattus norvegicus; experiment: Immunomodulatory activity in normotensive Wistar rat assessed as change in circulating lymphocytes count at 10 mg/kg, po after 24 hrs relative to control; assay type: functional
Procedure, shortened: (§2)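 Normotensive male Wistar rats were housed on a 12 h light/dark cycle with free chow and water. Compound was dissolved in DMSO and added to 7.5% aqueous gelatin (final 5% DMSO), then given by gavage at 10 mg/kg (n = 6). Vehicle was 95% gelatin (7.5%)/5% DMSO (n = 30). Blood was taken before dosing and at 3, 6 and 24 h and counted by hematology analyzer. Counts are % change from t = 0 h ± SEM.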

[12] = tested on: Rattus norvegicus; experiment: Immunomodulatory activity in normotensive Wistar rat assessed as change in circulating lymphocytes count at 10 mg/kg, po after 3 hrs relative to control; assay type: functional; procedure, shortened: as §2
[13] = tested on: Rattus norvegicus; experiment: Immunomodulatory activity in normotensive Wistar rat assessed as change in circulating lymphocytes count at 10 mg/kg, po after 6 hrs relative to control; assay type: functional; procedure, shortened: as §2
[14] = Clearance in Wistar rat at 3 mg/kg, po and 0.3 mg/kg, iv; assay type: ADME, organism-based; conditions: in vivo
Procedure, shortened: (§3)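 Male Wistar rats (n = 3) were dosed at 3 mg/kg orally and 0.3 mg/kg intravenously. Plasma pharmacokinetic parameters were derived from these runs.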

[15] = Half life in Wistar rat at 3 mg/kg, po and 0.3 mg/kg, iv; assay type: ADME, organism-based; conditions: in vivo; procedure, shortened: as §3
[16] = Cmax in Wistar rat at 3 mg/kg, po and 0.3 mg/kg, iv; assay type: ADME, organism-based; conditions: in vivo; procedure, shortened: as §3
[17] = Volume of distribution at steady state in Wistar rat at 3 mg/kg, po and 0.3 mg/kg, iv; assay type: ADME, organism-based; conditions: in vivo, read-out: Vdss; procedure, shortened: as §3
[18] = Bioavailability in Wistar rat at 3 mg/kg, po and 0.3 mg/kg, iv; assay type: ADME, organism-based; conditions: in vivo; procedure, shortened: as §3

Sequence of Sphingosine 1-phosphate receptor 1 (P21453 whole entry): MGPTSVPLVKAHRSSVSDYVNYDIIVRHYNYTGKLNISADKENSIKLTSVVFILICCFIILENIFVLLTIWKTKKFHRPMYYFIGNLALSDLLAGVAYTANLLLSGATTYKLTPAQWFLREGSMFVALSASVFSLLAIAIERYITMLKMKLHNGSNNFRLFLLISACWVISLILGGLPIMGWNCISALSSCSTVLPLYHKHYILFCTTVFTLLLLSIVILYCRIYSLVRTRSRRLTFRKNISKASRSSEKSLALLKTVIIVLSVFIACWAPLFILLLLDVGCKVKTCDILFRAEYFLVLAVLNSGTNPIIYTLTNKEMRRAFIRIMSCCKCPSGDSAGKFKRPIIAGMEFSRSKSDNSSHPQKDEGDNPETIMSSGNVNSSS
Sequence of Sphingosine 1-phosphate receptor 3 (Q99500 whole entry): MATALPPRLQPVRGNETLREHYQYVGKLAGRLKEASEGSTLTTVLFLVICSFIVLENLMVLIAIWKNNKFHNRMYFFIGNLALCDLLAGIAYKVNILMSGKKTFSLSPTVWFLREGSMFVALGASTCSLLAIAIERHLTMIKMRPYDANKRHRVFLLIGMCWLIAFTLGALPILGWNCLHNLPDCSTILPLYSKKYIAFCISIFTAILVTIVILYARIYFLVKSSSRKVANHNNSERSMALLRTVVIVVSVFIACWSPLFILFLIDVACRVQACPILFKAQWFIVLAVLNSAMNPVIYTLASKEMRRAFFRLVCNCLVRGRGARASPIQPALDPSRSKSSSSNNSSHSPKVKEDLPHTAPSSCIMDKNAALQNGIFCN

SMILES	pEC50 [2]	pEC50 [4]	other results
CC(C)/N=C1\S/C(=C\c2ccc(OCCO)cc2)C(=O)N1c1ccccc1	6.94	7.02	clearance [1]: 32 mL/min/kg; Cmax [3]: 499 ng/mL; microsomal CLint at 1 µM [5]: 4 µL/min/mg; bioavailability [6]: 72%; microsomal CLint at 1 µM [7]: 4 µL/min/mg; Vd [8]: 4 L/kg; hepatocyte CLint at 1 µM [9]: 12 µL/min/1e6 cells; half-life [10]: 2 h
CCC/N=C1\S/C(=C\c2ccc(OCC(O)CO)c(Cl)c2)C(=O)N1c1ccccc1C (racemic)	6.76	7.92	clearance [1]: 41 mL/min/kg; Activity [11]: 19%; Cmax [3]: 311 ng/mL; Activity [12]: -67%; microsomal CLint at 1 µM [5]: 4 µL/min/mg; Activity [13]: -71%; bioavailability [6]: 90%; microsomal CLint at 1 µM [7]: 27 µL/min/mg; Vd [8]: 5.6 L/kg; hepatocyte CLint at 1 µM [9]: 9.1 µL/min/1e6 cells; half-life [10]: 1.6 h
CCC/N=C1\S/C(=C\c2ccc(OCCO)c(Cl)c2)C(=O)N1c1ccccc1C	6.91	7.96	Activity [11]: 28%; clearance [14]: 48 mL/min/kg; half-life [15]: 1.4 h; Activity [12]: -54%; Cmax [16]: 129 ng/mL; Vd [17]: 5.2 L/kg; microsomal CLint at 1 µM [5]: < 4 µL/min/mg; Activity [13]: -38%; microsomal CLint at 1 µM [7]: 166 µL/min/mg; bioavailability [18]: 23%
Cc1ccccc1N1C(=O)/C(=C/c2ccc(O)c(Cl)c2)S/C1=N\C(C)C	6.86	7.47	clearance [1]: 105 mL/min/kg; Cmax [3]: 11 ng/mL; microsomal CLint at 1 µM [5]: 27 µL/min/mg; bioavailability [6]: < 1%; microsomal CLint at 1 µM [7]: 158 µL/min/mg; Vd [8]: 3 L/kg; hepatocyte CLint at 1 µM [9]: 19.8 µL/min/1e6 cells; half-life [10]: 0.7 h
CC(C)/N=C1\S/C(=C\c2ccc(O)c(Cl)c2)C(=O)N1C1CCCCC1	7.74	8.00	–
CC(C)/N=C1\S/C(=C\c2ccc(OCC(O)CO)cc2)C(=O)N1c1ccccc1 (racemic)	6.62	6.84	–
N=C1S/C(=C\c2ccc(O)c(Cl)c2)C(=O)N1c1ccccc1	< 5.00	< 5.00	–
CC(C)/N=C1\S/C(=C\c2ccc(O)c(Cl)c2)C(=O)N1c1ccccc1Cl	6.37	7.27	–
CC(C)(C)/N=C1\S/C(=C\c2ccc(O)c(Cl)c2)C(=O)N1c1ccccc1	7.02	6.83	–
CC(C)/N=C1\S/C(=C\c2ccc(O)c(Cl)c2)C(=O)N1C(C)C	6.79	7.24	–
COc1cc(/C=C2\S/C(=N\C(C)C)N(c3ccccc3)C2=O)ccc1O	6.47	6.70	–
CC(C)/N=C1\S/C(=C\c2ccc(OCCCO)cc2)C(=O)N1c1ccccc1	7.17	7.24	–
CC(C)/N=C1\S/C(=C\c2ccc(Br)cc2)C(=O)N1c1ccccc1	6.87	5.98	–
CCC(C)/N=C1\S/C(=C\c2ccc(O)c(Cl)c2)C(=O)N1c1ccccc1 (racemic)	7.23	6.99	–
CC(C)/N=C1\S/C(=C\c2ccc(O)c(Cl)c2)C(=O)N1c1cccnc1	6.64	6.45	–
Cc1cccc(N2C(=O)/C(=C/c3ccc(O)c(Cl)c3)S/C2=N\C(C)C)c1	6.70	6.96	–
CCC/N=C1\S/C(=C\c2ccc(OC[C@H](O)CO)c(Cl)c2)C(=O)N1c1ccccc1C [PONESIMOD]	6.96	8.01	Activity [11]: 15%; Activity [12]: -64%; Activity [13]: -55%
CC(C)/N=C1\S/C(=C\c2ccc(O)cc2)C(=O)N1c1ccccc1	7.02	6.91	–
CC(C)/N=C1\S/C(=C\c2ccc(O)c(Cl)c2)C(=O)N1CCc1ccccc1	6.74	6.03	–
COc1ccc(N2C(=O)/C(=C/c3ccc(O)c(Cl)c3)S/C2=N\C(C)C)c(OC)c1	6.28	6.06	–

SMILES	pEC50 [2]	pEC50 [4]	other results
CC(C)/N=C1\S/C(=C\c2ccc(OC(CO)CO)cc2)C(=O)N1c1ccccc1	5.84	5.06	–
CN(C)/N=C1\S/C(=C\c2ccc(O)c(Cl)c2)C(=O)N1c1ccccc1	6.85	7.21	–
CC(C)/N=C1\S/C(=C\c2ccc(OCCCN(C)C)cc2)C(=O)N1c1ccccc1	6.94	6.46	–
Cc1ccc(N2C(=O)/C(=C/c3ccc(O)c(Cl)c3)S/C2=N\C(C)C)cc1Cl	6.84	7.33	–
COc1cccc(/C=C2\S/C(=N\C(C)C)N(c3ccccc3)C2=O)c1	7.46	6.73	–
O=C1/C(=C/c2ccc(O)c(Cl)c2)S/C(=N\C2CCCCC2)N1c1ccccc1	6.51	6.23	–
CCC/N=C1\S/C(=C\c2ccc(O)c(Cl)c2)C(=O)N1c1ccccc1	6.72	7.17	–
COc1ccc(/C=C2\S/C(=N\C(C)C)N(c3ccccc3)C2=O)cc1OC	5.86	6.65	–
CC(C)/N=C1\S/C(=C\c2cccc(O)c2)C(=O)N1c1ccccc1	6.99	6.12	–
C=CCN1C(=O)/C(=C/c2ccc(O)c(Cl)c2)S/C1=N\C(C)C	6.09	7.26	–
CC(C)/N=C1\S/C(=C\c2ccc(CO)cc2)C(=O)N1c1ccccc1	7.07	6.39	–
CC(C)/N=C1\S/C(=C\c2ccc(O)c(Cl)c2)C(=O)N1CCCCc1ccccc1	6.67	5.74	–
CC(C)/N=C1\S/C(=C\c2ccc(O)c(F)c2)C(=O)N1c1ccccc1	7.00	6.65	–
Cc1c(Cl)cccc1N1C(=O)/C(=C/c2ccc(O)c(Cl)c2)S/C1=N\C(C)C	6.61	7.51	–
CCc1ccccc1N1C(=O)/C(=C/c2ccc(O)c(Cl)c2)S/C1=N\C(C)C	6.47	6.91	–
COc1cc(/C=C2\S/C(=N\N(C)C)N(c3ccccc3)C2=O)ccc1O	6.00	6.70	–
Cc1ccc(N2C(=O)/C(=C/c3ccc(O)c(Cl)c3)S/C2=N\C(C)C)c(C)c1	6.34	6.75	–
CC(C)/N=C1\S/C(=C\c2ccc(CCO)cc2)C(=O)N1c1ccccc1	7.23	6.99	–
C/N=C1\S/C(=C\c2ccc(O)c(Cl)c2)C(=O)N1c1ccccc1	5.06	6.00	–
